Data reported in ChEMBL document CHEMBL1151834, “Bioactive alkaloids from endophytic Aspergillus fumigatus” (J Nat Prod, 2009).
Counter-ions that a name gives are not always drawn. The source made the active and inactive calls. The calls are words filed in the database; no cut-off is given here.

Assays:
Type in all cases: functional, cell-based
[1] = test system: K562; assay: Cytotoxicity against human K562 cells after 48 hrs by MTT assay; conditions: K562, 48 h
How it was run: (§1)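 Exponential-phase cells plated, allowed 24 h to establish, then exposed to compound dilutions for 48 h. MTT added (0.1 mg/well) for 4 h, supernatant removed, formazan dissolved in DMSO, absorbance read at 570 nm. IC50 taken as concentration giving 50% growth inhibition; mean ± SD of three experiments run in triplicate.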

[2] = test system: MCF7; assay: Cytotoxicity against human MCF7 cells after 48 hrs by MTT assay; how it was run: as §1
[3] = test system: KB; assay: Cytotoxicity against human KB cells after 48 hrs by MTT assay; how it was run: as §1
[4] = test system: PC-12; assay: Induction of neurite outgrowth in rat PC12 cells at 10 uM after 2 days by phase-contrast microscope
How it was run: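 PC12 cells kept in DMEM with 10% heat-inactivated fetal calf serum, 5% horse serum, penicillin 50 units/mL and streptomycin 50 µg/mL at 37 °C, 5% CO2. Seeded at 1 × 10^4 cells/mL, cultured one day, then medium replaced with fresh medium containing compound. Cultured 2 days; neurite outgrowth observed by phase-contrast microscopy against untreated control.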

SMILES	IC50 [1] [µM]	Activity [2]	Activity [3]	Activity [4]
COc1cccc2c1C(=O)c1c(O)c3c(c(O)c1C2=O)C[C@@](O)(C(=O)CO)C[C@@H]3O[C@H]1C[C@H](N)[C@H](O)[C@H](C)O1 [DOXORUBICIN HYDROCHLORIDE]	1.2			
COc1ccc2c3c([nH]c2c1)[C@H](C=C(C)C)N1C(=O)[C@@H]2CCCN2C(=O)[C@@H]1C3 [FUMITREMORGIN]	41	inactive	inactive	inactive
CC/C=C\[C@H](O)[C@H](O)C1=C(C)C(=O)[C@]2(O1)C(=O)N[C@@](OC)(C(=O)c1ccccc1)[C@@H]2O		inactive	inactive	Active
C=CC(C)(C)c1[nH]c2cccc3c2c1C[C@@H]1[C@@H]3[C@@H](O)[C@@H](C)CN1C	41	inactive	inactive	inactive
C/C=C\[C@H](O)[C@H](O)C1=C(C)C(=O)[C@]2(O1)C(=O)N[C@@](OC)(C(=O)c1ccccc1)[C@@H]2O		inactive	inactive	
COc1ccc2c(c1)NC(=O)[C@@]21C[C@H]2C(=O)N3CCC[C@H]3C(=O)N2[C@H]1C=C(C)C		inactive	inactive	inactive
C[C@@H]1N[C@@H]2N(C1=O)c1ccccc1[C@@]21C[C@@H](n2cnc3ccccc3c2=O)C(=O)O1		inactive	inactive	inactive
CC(C)=C[C@H]1c2[nH]c3ccccc3c2C[C@H]2C(=O)N3CCC[C@H]3C(=O)N21		inactive	inactive	inactive
C=CC(C)(C)c1[nH]c2cccc3c2c1C[C@@H]1[C@@H]3C[C@@H](C)CN1C	3.1	inactive	inactive	inactive
COc1ccc2c(C[C@@H]3NC(=O)[C@@H]4CCCN4C3=O)c(CC=C(C)C)[nH]c2c1 [TRYPROSTATIN A]	41	inactive	inactive	inactive
CC(C)=CCc1[nH]c2ccccc2c1C[C@@H]1NC(=O)[C@@H]2CCCN2C1=O [TRYPROSTATIN B]	41	inactive	inactive	inactive
COc1ccc2c(c1)NC(=O)[C@@]21C=C2C(=O)N3CCC[C@H]3C(=O)N2[C@H]1C=C(C)C		inactive	inactive	inactive
COc1ccc2c3c4n(c2c1)[C@H](C=C(C)C)OOC(C)(C)C[C@@H]4N1C(=O)[C@@H]2CCCN2C(=O)[C@]1(O)[C@H]3O [VERRUCULOGEN]	41	inactive	inactive	inactive
CS[C@]1(CO)C(=O)N2[C@H]3C(=CC=CC3O)C[C@@]2(SC)C(=O)N1C (stereo partly specified) [DIMETHYLGLIOTOXIN]	41	inactive	inactive	inactive
